# Residue numbers refer to the chain shown, from its start. Counter-ions that a name gives are not always drawn. Like-named read-outs stand apart in the source and are kept apart here.
# Key:
# [1] = biological target: T1, JARID1A PHD3 (Homo sapiens, UniProt P29375); experiment: HaloTag assay for histone peptide binding; conditions: for effect on JARID1A PHD3 binding to H3K4me3 peptide in HaloTag assay: compound 0–200 μM
# T1 sequence (P29375 1601-1660): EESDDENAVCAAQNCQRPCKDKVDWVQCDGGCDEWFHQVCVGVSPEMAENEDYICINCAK
# Procedure, shortened: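 (HQ)5-HaloTag-JARID1A PHD3 (40 μM as added) is captured on HaloTag-ligand plates for 2 h with shaking, then washed with HBST. […] Detection uses streptavidin-HRP (1:2,000, 20 min), six washes and chemiluminescence. Diluent is StabilCoat with 0.5 mM TCEP, at ambient temperature. IC50 is fitted from relative binding versus log[inhibitor].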
# [2] = biological target: T2, AIRE PHD1 (Homo sapiens, UniProt O43918); experiment: HaloTag assay counterscreen; format: binding; conditions: 0, 50, 100, 200 μM
# T2 sequence (O43918 293-354): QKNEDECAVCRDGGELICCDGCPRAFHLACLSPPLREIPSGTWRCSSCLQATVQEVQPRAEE
# [3] = biological target: T3, BHC80 PHD (Homo sapiens, UniProt Q96BD5); experiment: HaloTag assay counterscreen; format: binding; conditions: 0, 50, 100, 200 μM
# [4] = biological target: T4, RAG2 PHD (Mus musculus, UniProt P21784); experiment: HaloTag assay counterscreen; format: binding; conditions: 0, 50, 100, 200 μM
# T4 sequence (P21784 414-487): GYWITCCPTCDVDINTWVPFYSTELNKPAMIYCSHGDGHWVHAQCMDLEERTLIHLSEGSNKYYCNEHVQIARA
# [5] = biological target: T5, JMJD2A DTD (Homo sapiens, UniProt O75164); experiment: HaloTag assay counterscreen; format: binding; conditions: 0, 50, 100, 200 μM
# T5 sequence (O75164 895-1011): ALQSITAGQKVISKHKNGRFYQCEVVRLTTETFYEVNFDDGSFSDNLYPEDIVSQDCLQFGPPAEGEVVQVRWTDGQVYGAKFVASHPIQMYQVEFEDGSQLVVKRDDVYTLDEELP
# [6] = biological target: T6, GST-JARID1A PHD3 (Homo sapiens, UniProt P29375); experiment: Fluorescence polarization binding assay; conditions: for loss of polarization (loss of peptide binding): up to 200 μM
# T6 sequence (P29375 1601-1660): T1 sequence (P29375 1601-1660)
# [7] = biological target: T1, JARID1A PHD3; experiment: Zinc ejection study; format: biochemical; conditions: for zinc release from JARID1A PHD3 (PAR assay): increasing concentrations
# Procedure, shortened: (§1)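 His6-JARID1A PHD3 or (HQ)5-HaloTag reader-domain fusion at 5 μM was treated with increasing test compound concentrations in 10 mM PAR, 30 mM HEPES, 150 mM NaCl, pH 7.4, 5% v/v DMSO. Triplicates were shaken 10 min. A boiled DMSO-only sample served as the destabilization-induced zinc release reference. Zinc release was read as absorbance at 500 nm, with DMSO-only values subtracted.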
# [8] = biological target: T7, wild-type (WT) JARID1A PHD3 (Homo sapiens, UniProt P29375); experiment: Dose ratio; format: binding; conditions: di-N-desethylamiodarone 0, 20, 40, 80 μM; tegaserod maleate 0, 80, 160, 320 μM
# T7 sequence (P29375 1601-1660): T1 sequence (P29375 1601-1660)
# [9] = tested on: JARID1A PHD3 D1624 mutants; experiment: Dose ratio; format: binding; conditions: di-N-desethylamiodarone 0, 20, 40, 80 μM; tegaserod maleate 0, 80, 160, 320 μM
# Procedure, shortened: (§2)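 Fluorescence polarization Schild analysis. Increasing GST-JARID1A PHD3 (wild type or mutant) is titrated against a fixed inhibitor concentration plus 3 nM H3(1–14)K4me3K14fluo probe. The EC50 is determined at each inhibitor level. The dose ratio is the fold change in EC50 with inhibitor relative to EC50 without inhibitor.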
# [10] = tested on: JARID1A PHD3 D1629 mutants; experiment: Dose ratio; format: binding; conditions: di-N-desethylamiodarone 0, 20, 40, 80 μM; tegaserod maleate 0, 80, 160, 320 μM
# Procedure, shortened: as §2
# [11] = biological target: T1, JARID1A PHD3; experiment: Affinity pull down with TMR-labeled HaloTag-JARID1A PHD3; format: binding; conditions: for inhibition of JARID1A PHD3 in affinity pull down: compound 0–500 μM
# Procedure, shortened: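 Streptavidin-agarose beads are loaded with biotinylated histone peptide (about 300 pmol per 6.6 μL bed volume) in 1% BSA-HBST for 30 min. HaloTag-JARID1A PHD3 is prelabeled with TMR ligand (10 μM each, 15 min, dark) and used at 100 nM final with beads. Compound is 0–500 μM at 5% DMSO, 45 min ambient, dark. After three HBST washes, beads are boiled in SDS buffer, run on 12% SDS-PAGE and scanned for TAMRA fluorescence.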
# [12] = biological target: T2, AIRE PHD1; experiment: Zinc ejection study; format: biochemical; conditions: compared with JARID1A PHD3
# Procedure, shortened: as §1
# [13] = biological target: T3, BHC80 PHD; experiment: Zinc ejection study; format: biochemical; conditions: compared with JARID1A PHD3
# Procedure, shortened: as §1
# [14] = biological target: T8, JMJD2A double tudor domain (Homo sapiens, UniProt O75164); experiment: Zinc ejection study; format: biochemical
# T8 sequence (O75164 895-1011): T5 sequence (O75164 895-1011)
# Procedure, shortened: as §1
# [15] = biological target: T5, JMJD2A DTD; experiment: Fluorescence polarization counterscreen; format: binding
# Procedure, shortened: (§3)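 Test compound titrated into GST-reader fusion at its 90% fraction-bound concentration plus 3 nM fluorescein-labeled H3(1–14) probe. Protein: AIRE PHD1 4 μM and BHC80 PHD 60 μM (K4-unmodified probe); JMJD2A DTD 4 μM and RAG2 PHD 25 μM (K4me3 probe). Buffer was 30 mM HEPES, 150 mM NaCl, pH 7.4, 0.01% Triton X-100. Triplicates read by polarization. IC50 fitted from fraction bound versus log[inhibitor].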
# [16] = biological target: T4, RAG2 PHD; experiment: Fluorescence polarization counterscreen; format: binding; conditions: NM: Not measurable within solubility limit of compound
# Procedure, shortened: as §3
# [17] = biological target: T2, AIRE PHD1; experiment: Fluorescence polarization counterscreen; format: binding; conditions: H3K4-unmodified probe; NM: Not measurable within solubility limit of compound
# Procedure, shortened: as §3
# [18] = biological target: T3, BHC80 PHD; experiment: Fluorescence polarization counterscreen; format: binding; conditions: H3K4-unmodified probe; NM: Not measurable within solubility limit of compound
# Procedure, shortened: as §3
# [19] = biological target: T9, JARID1A PHD3 D1629A (Homo sapiens, UniProt P29375, D1629A); format: binding; conditions: D1629 mutation, independent of substitution
# T9 sequence (P29375 1601-1660 D1629A): T1 sequence (P29375 1601-1660) with D29A
# [20] = biological target: T10, JARID1A PHD3 D1629N (Homo sapiens, UniProt P29375, D1629N); format: binding; conditions: D1629 mutation, independent of substitution
# T10 sequence (P29375 1601-1660 D1629N): T1 sequence (P29375 1601-1660) with D29N
# T3 sequence (Q96BD5 486-543): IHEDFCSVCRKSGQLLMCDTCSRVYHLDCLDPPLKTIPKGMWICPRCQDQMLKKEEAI
molecule,measurement,setting,value
"CCCCc1oc2ccccc2c1C(=O)c1cc(I)c(OCCN(CC)CC)c(I)c1 [Amiodarone, amiodarone HCl]",effect on JARID1A PHD3 binding to H3K4me3 peptide in HaloTag assay,[1],significantly reduced signal
same,"loss of peptide binding, AIRE PHD1, HaloTag assay",[2],but not AIRE PHD1 or BHC80 PHD
same,"loss of peptide binding, BHC80 PHD, HaloTag assay",[3],but not AIRE PHD1 or BHC80 PHD
same,"loss of peptide binding, RAG2 PHD, HaloTag assay",[4],significantly affected
same,"loss of peptide binding, JMJD2A DTD, HaloTag assay",[5],significantly affected
same,loss of polarization (loss of peptide binding),[6],did not cause a significant loss in polarization
same,zinc release from JARID1A PHD3 (PAR assay),[7],not causing zinc release
"CCCCc1oc2ccccc2c1C(=O)c1cc(I)c(OCCNCC)c(I)c1 [Desethylamiodarone, desethylamiodarone]",inhibition of JARID1A PHD3 in fluorescence polarization assay,[6]; within the concentration range tested,Neither dimethyl-AMI analog nor desethyl-AMI significantly inhibited
"CCCCc1oc2ccccc2c1C(=O)c1cc(I)c(OCCN)c(I)c1 [Di-N-desethylamiodarone, di-N-desethylamiodarone]",shift of EC50 / dose ratio with increasing fixed inhibitor,[8],increase in EC50 values
same,shift of EC50 / dose ratio with increasing fixed inhibitor,[9],dose ratios were less pronounced than for WT JARID1A PHD3
same,shift of EC50 / dose ratio with increasing fixed inhibitor,[10],dose ratios that remained near one
"CSS(C)(=O)=O [MMTS, methyl methanethiosulfonate]",EC50,"[7]; read-out: concentration for half-maximal zinc loss (PAR assay), 5 μM His6-JARID1A PHD3",33 µM
CCc1oc2ccccc2c1C(=O)c1cc(Br)c(O)c(Br)c1 [benzbromarone],effect on JARID1A PHD3 binding to H3K4me3 peptide in HaloTag assay,[1],"but not benzbromarone, inhibited JARID1A PHD3"
"CCN(CC)C(=S)SSC(=S)N(CC)CC [disulfiram, tetraethylthiuram disulfide]",effect on JARID1A PHD3 binding to H3K4me3 peptide in HaloTag assay,[1],significantly reduced signal
same,"loss of peptide binding, AIRE PHD1, HaloTag assay",[2],Significant (by p-value) loss of peptide binding
same,"loss of peptide binding, BHC80 PHD, HaloTag assay",[3],Significant (by p-value) loss of peptide binding
same,"loss of peptide binding, RAG2 PHD, HaloTag assay",[4],Significant (by p-value) loss of peptide binding
same,inhibition of JARID1A PHD3 in affinity pull down,[11],inhibited JARID1A PHD3
same,loss of polarization (loss of peptide binding),[6],did not cause a significant loss in polarization
same,EC50,[7],10 µM
same,"susceptibility to zinc ejection, AIRE PHD1",[12],similarly susceptible
same,"susceptibility to zinc ejection, BHC80 PHD",[13],similarly susceptible
same,zinc release from JMJD2A double tudor domain,[14],No zinc release was observed
CCCCc1oc2ccc(NS(C)(=O)=O)cc2c1C(=O)c1ccc(OCCCN(CCCC)CCCC)cc1 [dronedarone],effect on JARID1A PHD3 binding to H3K4me3 peptide in HaloTag assay,[1],inhibited JARID1A PHD3
O=C(O)/C=C\C(=O)O [maleate],effect on JARID1A PHD3 binding to H3K4me3 peptide in HaloTag assay,[1],not maleate
c1ccc2c(c1)Nc1ccccc1S2 [phenothiazine],effect on JARID1A PHD3 binding to H3K4me3 peptide in HaloTag assay,[1],significantly reduced signal
same,loss of polarization (loss of peptide binding),[6],did not cause a significant loss in polarization
"[H]/N=C(/NCCCCC)N/N=C/c1c[nH]c2ccc(OC)cc12 [tegaserod, Tegaserod maleate]",effect on JARID1A PHD3 binding to H3K4me3 peptide in HaloTag assay,[1],significantly reduced signal
same,"loss of peptide binding, AIRE PHD1, HaloTag assay",[2],Modest reductions in binding
same,"loss of peptide binding, BHC80 PHD, HaloTag assay",[3],Modest reductions in binding
same,"loss of peptide binding, RAG2 PHD, HaloTag assay",[4],Modest reductions in binding
same,"loss of peptide binding, JMJD2A DTD, HaloTag assay",[5],Modest reductions in binding
same,inhibition of JARID1A PHD3 in affinity pull down,[11],inhibited JARID1A PHD3
same,IC50,[6],74 ± 16 µM
same,IC50,[15],95 ± 9.8 µM
same,"IC50 towards RAG2 PHD, fluorescence polarization assay",[16],exceeded the solubility limits
same,"IC50 towards AIRE PHD1, fluorescence polarization assay",[17],exceeded the solubility limits
same,"IC50 towards BHC80 PHD, fluorescence polarization assay",[18],exceeded the solubility limits
same,zinc release from JARID1A PHD3 (PAR assay),[7],not causing zinc release
same,shift of EC50 / dose ratio with increasing fixed inhibitor,[8],increase in EC50 values
same,shift of EC50 / dose ratio with increasing fixed inhibitor,[9],dose ratios were less pronounced than for WT JARID1A PHD3
same,shift of EC50 / dose ratio with increasing fixed inhibitor,[10],dose ratios that remained near one
H3K4me3 peptide: histone H3 peptide trimethylated at lysine 4; unlabeled competitor or fluorescein-labeled H3(1–14) probe,IC50,"[11]; read-out: experimental IC50, peptide competition in affinity pull down",13.6 ± 4.5 µM
same,defect in affinity relative to wild-type,[19],greater than 10 fold
same,defect in affinity relative to wild-type,[20],greater than 10 fold
unmethylated H3 peptide: histone H3 peptide unmodified at lysine 4 (ARTKQTARKSTEW; E(PEG-biotin) at position 12),inhibition of JARID1A PHD3 by peptide competition in HaloTag assay,[1]; 25 μM peptide,did not significantly inhibit
